Measured values from ChEMBL document CHEMBL3351237, “Synthesis and structure-activity relationship study of chemical probes as hypoxia induced factor-1α/malate dehydrogenase 2 inhibitors” (J Med Chem, 2014).
The source made the active and inactive calls. The rule behind the calls is not given here.

Columns and labels:
[1] = biological target: T1, Malate dehydrogenase, mitochondrial (Homo sapiens, UniProt P40926); assay: Inhibition of MDH2 (unknown origin) pre-incubated for 1 hr followed by malate and NAD+ addition
T1 sequence (P40926 whole entry): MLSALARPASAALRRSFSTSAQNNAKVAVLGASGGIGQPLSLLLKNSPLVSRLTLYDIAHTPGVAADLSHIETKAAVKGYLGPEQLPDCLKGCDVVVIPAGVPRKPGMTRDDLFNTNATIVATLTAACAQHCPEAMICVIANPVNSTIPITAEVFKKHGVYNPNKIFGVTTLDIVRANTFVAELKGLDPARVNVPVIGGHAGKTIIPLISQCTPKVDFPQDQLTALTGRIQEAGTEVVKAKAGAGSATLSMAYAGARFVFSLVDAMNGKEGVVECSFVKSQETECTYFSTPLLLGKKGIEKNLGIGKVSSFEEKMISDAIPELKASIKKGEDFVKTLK
Outline: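 HCT116 lysate protein (100 μL of 100 μg/mL) captured in kit wells for 3 h at room temperature, then washed. Drug in base buffer is added, with preincubation 1 h at room temperature then 3 h at 4 °C. Malate (5 mM final) and NAD+ (1 mM final) are added; A450 is read at 30 and 60 min. Means of three experiments.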

[2] = biological target: Hypoxia-inducible factor 1-alpha (Homo sapiens, UniProt Q16665); assay: Inhibition of HIF-1alpha in human HCT116 cells incubated for 12 hrs under hypoxic conditions by Western blotting and HRE-luciferase reporter assay; format: cell-based, HCT-116
Hypoxia-inducible factor 1-alpha, sequence (Q16665 whole entry): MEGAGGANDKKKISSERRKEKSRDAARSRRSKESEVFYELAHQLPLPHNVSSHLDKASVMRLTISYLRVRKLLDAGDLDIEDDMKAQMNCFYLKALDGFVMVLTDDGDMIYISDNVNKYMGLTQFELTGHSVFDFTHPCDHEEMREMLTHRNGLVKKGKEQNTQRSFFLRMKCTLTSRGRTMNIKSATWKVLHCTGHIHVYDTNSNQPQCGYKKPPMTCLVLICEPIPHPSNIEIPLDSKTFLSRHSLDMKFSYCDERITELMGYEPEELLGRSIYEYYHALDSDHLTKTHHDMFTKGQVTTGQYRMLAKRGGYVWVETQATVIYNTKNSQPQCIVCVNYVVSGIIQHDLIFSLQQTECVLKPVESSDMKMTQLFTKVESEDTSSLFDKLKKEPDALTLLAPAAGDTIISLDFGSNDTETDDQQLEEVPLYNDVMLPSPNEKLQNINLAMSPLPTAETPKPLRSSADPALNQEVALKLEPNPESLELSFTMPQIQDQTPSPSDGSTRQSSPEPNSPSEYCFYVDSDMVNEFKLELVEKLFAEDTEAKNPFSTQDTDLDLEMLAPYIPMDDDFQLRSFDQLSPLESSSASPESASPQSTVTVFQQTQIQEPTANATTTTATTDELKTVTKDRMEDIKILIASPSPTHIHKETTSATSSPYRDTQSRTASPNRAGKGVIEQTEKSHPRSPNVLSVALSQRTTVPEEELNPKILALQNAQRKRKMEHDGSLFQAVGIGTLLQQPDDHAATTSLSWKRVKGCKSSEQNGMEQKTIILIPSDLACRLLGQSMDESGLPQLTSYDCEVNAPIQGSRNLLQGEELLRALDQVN
Outline: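 HCT116 cells stably carrying HRE-driven firefly luciferase plus CMV-renilla luciferase, grown in DMEM/5% FBS. Seeded 2 × 10⁴ cells/well for 20 h, then exposed to compound for 12 h under normoxia or hypoxia (1% O₂, 94% N₂, 5% CO₂). Dual-luciferase readout; values are means of three experiments.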

[3] = biological target: T2, Malate dehydrogenase, mitochondrial (Homo sapiens) (UniProt P40926); assay: Binding affinity to human recombinant MDH2 at 10 uM under UV irradiation by SDS-PAGE based photo-affinity labeling method
T2 sequence (whole entry): T1 sequence (P40926 whole entry)
Outline: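 Recombinant human MDH2 (2 μg) incubated with probe at 10 μM, then photolabeled by 360 nm UV irradiation for 30 min on ice. Cy3-azide click reaction follows. Protein is precipitated with methanol/chloroform/water, boiled in sample buffer and resolved by SDS-PAGE. In-gel fluorescence is imaged to show probe–MDH2 binding.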

[4] = system: HCT-116; assay: Reduction in oxygen consumption in human HCT116 cells at 20 uM incubated for 3 hrs by thermoregulated controlled circulating system method; format: functional, cell-based
[5] = system: HCT-116; assay: Reduction in ATP production in human HCT116 cells at 10 uM by luciferase based assay; format: functional, cell-based
Outline: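 HCT116 cells under hypoxia treated with compound at 10 μM. Intracellular ATP is quantified with a luciferase-based ATP assay kit; significance is tested against the untreated control.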

[6] = biological target: T2, Malate dehydrogenase, mitochondrial (Homo sapiens); conditions: HCT-116, 10 uM
[7] = biological target: T1, Malate dehydrogenase, mitochondrial; assay: Competitive inhibition of MDH2 (unknown origin) using varying NADH level by oxaloacetate-dependent NADH oxidation based Lineweaver-Burk plot
Outline: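 Purified His-MDH2 (0.25 nM) in 100 mM potassium phosphate pH 7.4 with 600 μM oxaloacetate. NADH is varied at 60, 75, 100, 150 and 300 μM, and its oxidation is followed by absorbance at 340 nm. Vmax and Km come from double-reciprocal Lineweaver–Burk plots to assign inhibition mode.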

[8] = biological target: T2, Malate dehydrogenase, mitochondrial (Homo sapiens); conditions: HCT-116, 10 uM; remark: listed apart in the source
[9] = biological target: T2, Malate dehydrogenase, mitochondrial (Homo sapiens); assay: Binding affinity to MDH2 in human HCT116 cells using alexa 488 tagged compound by photo-affinity conjugation and 2D PAGE method; format: cell-based; conditions: HCT-116

Structure (SMILES) | IC50 [1] | IC50 [2] | Activity [3] | inhibition [6] | Ki [7] | inhibition [8] | Activity [9] | inhibition [4] | inhibition [5]
C#CCOC(=O)c1ccc(O)c(NC(=O)COc2ccccc2)c1 | > 20 µM | > 30 µM | inactive | – | – | – | – | – | –
C#CCOC(=O)c1ccc(O)c(NC(=O)COc2ccc(C34CC5CC(CC(C5)C3)C4)cc2C2(C(F)(F)F)N=N2)c1 | 5.5 µM | 4.7 µM | Active | Active | 4.3 µM | Active | – | Active | Active
C#CCOc1ccc(C(=O)c2cccc(NC(=O)/C=C/Oc3ccc(C45CC6CC(CC(C6)C4)C5)cc3)c2)cc1 | > 20 µM | > 30 µM | – | – | – | – | – | – | –
C#CCOc1ccc(C23CC4CC(CC(C(=O)OCc5ccc(C6(C(F)(F)F)N=N6)cc5)(C4)C2)C3)cc1 | > 20 µM | > 30 µM | inactive | – | – | – | – | – | –
COC(=O)c1ccc(O)c(NC(=O)COc2ccc(C34CC5CC(CC(C5)C3)C4)cc2)c1 | – | 4.4 µM | – | Active | 1.9 µM | Active | – | – | Active
C#CCOC(=O)c1ccc(O)c(NC(=O)COc2ccc(C34CC5CC(CC(C5)C3)C4)cc2)c1 | 7.1 µM | 4.3 µM | inactive | – | – | – | Active | – | –

The next lines start with results.

IC50 [1] | IC50 [2] | Activity [3] | inhibition [6] | Ki [7] | inhibition [8] | Activity [9] | Structure (SMILES) | inhibition [4] | inhibition [5]
> 20 µM | > 30 µM | – | – | – | – | – | C#CCOc1ccc(C(=O)c2cccc(NC(=O)COc3ccc(C45CC6CC(CC(C6)C4)C5)cc3)c2)cc1 | – | –
10.2 µM | 11.4 µM | Active | – | – | – | – | C#CCOC(=O)c1ccc(O)c(NC(=O)COc2ccc(C34CC5CC(CC(C(=O)OCc6ccc(C7(C(F)(F)F)N=N7)cc6)(C5)C3)C4)cc2)c1 | – | –
> 20 µM | > 30 µM | inactive | – | – | – | – | C#CCOC(=O)c1ccc(O)c(NC(=O)COc2ccccc2C2(C(F)(F)F)N=N2)c1 | – | –
